In ChEMBL document CHEMBL4513216, “Probing the Open Global Health Chemical Diversity Library for Multistage-Active Starting Points for Next-Generation Antimalarials” (ACS Infect Dis, 2020):

Experiment: Toxicity liver stage against HepG2, at 10uM
Type: cell-based
Set-up: test concentration 10 uM, cell line HepG2-A16-CD81EGFP
Conditions: human, HepG2-A16-CD81EGFP cells; read-out: INHIBITION
Procedure, shortened: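 Uninfected HepG2-A16-CD81EGFP cells, 3 × 10^3 per well, 1536-well, plated on prespotted compound at 10 μM final, parasite-free screening media added to match infected plates; puromycin 10 μM positive, DMSO 0.5% negative; run in parallel with 48 h PbLuc assay at 37 °C, 5% CO2; viability by CellTiter-Glo luminescence, normalized to controls.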

SMILES | cytotoxicity at 10 µM
CCCc1nc(CNC2(c3nccs3)CCCC2)cs1 | 2.63%
CN(Cc1nnc(-c2cccs2)o1)C(C(N)=O)c1cccc(F)c1 (stereo unspecified) | 13.7%
CC(C)C1CN(C(=O)Nc2cnn(CC(F)F)c2)CCO1 (stereo unspecified) | 8.52%
O=S(=O)(CC1CCCO1)Nc1cc(Cl)ccc1-n1cccn1 (stereo unspecified) | 3.55%
CC(C)(C)C(=O)NCCC(=O)NS(=O)(=O)c1ccc2c(c1)OCCO2 | -3.81%
Cc1ccccc1CS(=O)(=O)CC(=O)NCc1ccccc1F | -6%
CCc1nc2n(n1)CC(NCc1nc(C)ccc1O)CC2 (stereo unspecified) | -9.96%
O=C(CC1CN(Cc2ccccc2)CCO1)NC1CCCC1 (stereo unspecified) | -0.394%
O=C1CCCCN1CCc1nc(C2(c3ccc(F)cc3)CCOC2)no1 (stereo unspecified) | 3.82%
CC(=O)NCCNC(=O)C(c1ccccc1C)N(C)C (stereo unspecified) | 10.6%
COc1ccc2cc(CN(C)CCN3CCCCC3=O)c(=O)[nH]c2c1 | 0.363%
CC(C)N(CCO)C(=O)c1cc(COc2ccc3c(c2)CCCC3)on1 | -135%
COc1ccc(C(=O)N2C[C@@H](O)[C@H](NCCc3ncccc3C)C2)cc1 | -3.71%
COCc1noc(Cn2ccc3ccccc3c2=O)n1 | 0.761%
O=C(CCCN1CCCCC1)N1CCN(C(=O)c2nc[nH]n2)CC1 | 7.81%
O=C(NCc1ccc(F)cc1F)C(c1cccnc1)N1CCOCC1 (stereo unspecified) | -4.89%
O=C(O)CCc1cc2n(n1)CCN(Cc1ccc3[nH]ccc3c1)C2 | -2.32%
C[C@H](N)C(=O)N1CCC(c2[nH]ncc2-c2ccccc2)CC1 | 2.4%
Cc1cccc(CN2CCCC(O)(CNCc3cccc(F)c3)C2=O)c1 (stereo unspecified) | -12.1%

SMILES | cytotoxicity at 10 µM
COCC1CCCCN1C(=O)c1cc(Cn2ccc3ccccc32)[nH]n1 (stereo unspecified) | -3.54%
CCc1ncc(C(=O)N2CCN(C(=O)COc3ccccc3)CC2)cn1 | -12.8%
CCN(Cc1cnn(C)c1)C[C@H]1CC[C@@H](Cc2cccc(C#N)c2)O1 | 0.194%
CCCn1cc(C(=O)NCCc2ccc3c(c2)OCO3)c(C)n1 | 96.3%
COc1ccccc1NC(=O)c1cc2c([nH]c1=O)CCCC2=O | -4.14%
N#Cc1c(C2CC2)cc(-c2ccc(O)cc2)nc1N | -4.72%
CCc1nc(C)c([C@H]2CN(C)C[C@@H]2C(=O)Nc2ccc(OC)cc2)[nH]1 | -6.66%
COCCCNC(=O)CN(C)C(=O)c1cc(Cl)ccc1O | -1.84%
CC(C)c1nc(CN2CCOC(Cn3cncn3)C2)no1 (stereo unspecified) | 1.01%
COc1ccc(NC(=O)NCc2ccnc(N(C)C)c2)cn1 | -8.6%
COc1cc(CNC(=O)N(Cc2ccc(F)cc2F)C2CC2)ccn1 | -9.17%
CCCN(C)CCC(=O)N1CCCC1Cn1cccn1 (stereo unspecified) | -16.9%
CC(NC(=O)N1CCN(c2nccs2)CC1)c1nncn1C (stereo unspecified) | -13.1%
Cc1cnn(CCNCc2ccccc2OCc2ccncc2)c1 | -16.1%
Cc1cnn(CCNCc2ccccc2OCc2ccccn2)c1 | 3.03%
Cc1ccc(F)c(C(=O)N2CCC(Nc3ccc(C)nn3)CC2)c1 | -3.78%
CCOc1ccccc1OC1CCN(C(=O)c2ccc(=O)[nH]n2)CC1 | -8.7%
Cc1cc(C(=O)N2CCc3nnc(N)cc3C2)c(C)n1C1CC1 | -3.71%
COc1c(CNCc2ccc(CN(C)C)cc2)c(C)nn1C | 3.87%

SMILES | cytotoxicity at 10 µM
CC(C)CN1CCC2(CCCNC2)C1=O (stereo unspecified) | -0.184%
O=C(CN1CCCCC1)N1CCC(c2cc(=O)n3c(n2)CCCCC3)C1 (stereo unspecified) | -32.5%
O=S(=O)(NC[C@]12COC[C@H]1CN(c1ncc(F)cn1)C2)C1CC1 | -128%
Cc1cnc(N2CC[C@@H]3CN(Cc4ccncc4)CCO[C@@H]3C2)nc1 | 3.23%
c1cnc(N2CCO[C@H]3CN(Cc4cc[nH]n4)C[C@H]32)cn1 | 9.07%
CNC(=O)C1CNCCN1C(=O)c1ccc(C(F)(F)F)nc1C (stereo unspecified) | -4.7%
O=C(c1nc2c(o1)CN(CC1CCC1)C2)N1CCCC1 | -131%
O=C(c1cnccn1)N1CCCC2(CCN(Cc3ccsc3)C2)C1 (stereo unspecified) | -2.27%
CNC(=O)[C@H]1C[C@@H]2CN(S(=O)(=O)Cc3ccccc3)C[C@@H]2N1C | -5.06%
CN(C)C(=O)N[C@@H]1CN(Cc2ccc3c(c2)OCO3)[C@@H]2CCCO[C@@H]21 | -6.93%
Cc1nc(CN2CCOCC23CCN(c2ccc(C#N)cc2)CC3)cs1 | -13.8%
CN1CCOCC12CCN(c1ccc(C#N)cc1)CC2 | -4.23%
O=C(C1CC1)N1CC2(CCN(CC3CC3)CC2)c2cc(F)ccc21 | 0.64%
COCCN1CCc2ccc(=O)n(Cc3csc(C)n3)c2CC1 | 4.68%
COCCN1C[C@@H]2CCCO[C@@H]2[C@H](N(C)Cc2ccco2)C1 | -0.388%
CNc1nc2cn(CCc3ccc(Cl)cc3)c(=O)c-2c[nH]1 | 5.2%
Cc1nnsc1CN1C[C@@H]2CC[C@H]1CN(Cc1ccccn1)C2 | -3.56%
COc1ccc(OC)c(C2c3c(n[nH]c3C)N=C3COC(=O)C32)c1 (stereo unspecified) | -11.3%
